# Source: PubChem
# Only some compounds are listed: those with a hit (about 4.3% of all), similar ones and a draw of the others.
# UBC13 inh: UBC13 polyubiquitin chain formation inhibitors, primary screen, biochemical, TR-FRET, uHTS | inhibition, % at 20 µM | actives 0.47% (n = 330,000); in the data active = inhibition above about 45%, passing the limit was not always enough; inconclusive = no clear call, values can overlap the other calls
# PREPL inh: PREPL enzyme inhibitors, primary screen, biochemical, fluorescence polarization | recombinant PREPL, fluorescence polarization activity-based probe | inhibition, % at 5.96 µM | actives 0.68% (n = 320,000); in the data active = inhibition above about 43%;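 note: 0% = enzyme with DMSO and 100% = wells lacking enzyme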
# ALR H2O2 inh: inhibitors of human ALR sulfhydryl oxidase, primary screen, biochemical, H2O2 detection, HRP-luminol luminescence, single point; FAD-linked sulfhydryl oxidase ALR (Homo sapiens), P55789; purified ALR, DTT oxidation; actives 3.8% (n = 290,000); AID 485317, 2010; inhibition, % (no concentration beside the values);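 active = mean replicate inhibition above about 79%, with every replicate also reaching it, limit read from the data; inconclusive = only one of the two criteria met; inactive = mean below limit and not every replicate reaching it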
# Target sequence (P55789 whole entry, looked up): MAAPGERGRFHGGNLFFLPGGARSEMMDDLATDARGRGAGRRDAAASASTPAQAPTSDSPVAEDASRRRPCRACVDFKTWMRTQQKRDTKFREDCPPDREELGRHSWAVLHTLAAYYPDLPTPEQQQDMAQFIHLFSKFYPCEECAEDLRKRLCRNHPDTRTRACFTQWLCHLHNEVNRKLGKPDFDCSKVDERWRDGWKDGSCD
# RBBP9 inh: human RBBP9 inhibitors, primary screen, biochemical, fluorescence polarization, FP-Rh probe, HTS; Serine hydrolase RBBP9 (Homo sapiens), O75884; recombinant RBBP9; inhibition, % at 7.94 µM; actives 0.2% (n = 220,000); AID 1515, 2009;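 active = inhibition above the campaign mean of all tested compounds plus 3 SD, cut at about 14% in these data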;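 note: plate controls were DMSO wells with RBBP9 for no effect and wells lacking RBBP9 protein for full effect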
# Target sequence (O75884 whole entry, looked up): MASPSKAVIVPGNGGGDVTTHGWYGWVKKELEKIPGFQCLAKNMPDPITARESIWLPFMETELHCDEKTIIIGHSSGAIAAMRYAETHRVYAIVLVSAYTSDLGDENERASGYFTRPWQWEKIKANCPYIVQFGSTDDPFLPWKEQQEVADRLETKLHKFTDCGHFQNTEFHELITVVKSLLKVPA
#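 System: RBBP9 protein / Quantity: 2.5 µM RBBP9 dispensing solution, before mixing / Also added: Serine-hydrolase probe FP-Rh, 375 nM pre-mixing / Dosing: 7.94 µM single dose, 0.794% DMSO / Timing: enzyme-compound preincubation 30 min, then probe labeling 45 min, 25 °C / Signal: FP readout at 525/598 nm / Controls: DMSO-treated enzyme wells and wells lacking RBBP9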
# Rin1 Abl inh: inhibitors of Rin1-Abl protein binding, primary screen, biochemical, TR-FRET; inhibition, % at 7.35 µM; actives 0.4% (n = 360,000); in the data active = inhibition above about 5%, passing the limit was not always enough
# SUMO HTRF inh: inhibitors of in vitro SUMOylation cascade, primary screen, biochemical, HTRF, uHTS; SUMO-conjugating enzyme UBC9 (Homo sapiens), P63279; HTRF SUMOylation assay, SAE1/SAE2 + UBC9; inhibition, % at 35 µM; actives 0.36% (n = 290,000); AID 2006, 2009; in the data active = inhibition above about 50%, passing the limit was not always enough; inconclusive = no clear call, values can overlap the other calls
# Target sequence (P63279 whole entry, looked up): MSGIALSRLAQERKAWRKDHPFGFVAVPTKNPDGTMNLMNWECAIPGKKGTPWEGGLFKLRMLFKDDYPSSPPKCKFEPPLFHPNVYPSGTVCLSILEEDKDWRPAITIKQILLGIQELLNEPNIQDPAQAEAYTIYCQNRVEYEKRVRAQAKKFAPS
# * = called active by the depositor; ? = inconclusive; / = no result given.
SMILES,UBC13 inh,PREPL inh,ALR H2O2 inh,RBBP9 inh,Rin1 Abl inh,SUMO HTRF inh
Cc1c(C)c2cc(Cl)c(O)c(CN3CCN(C)CC3)c2oc1=O,19,2,20,-5,2,52*
O=S1(=O)CC=C(CSC(=S)NC2CCS(=O)(=O)C2)C1 (centres undefined),5,2,99*,1,1,13
CCOc1ccc(/C(O)=C2/C(=O)C(=O)N(CCCN3CCOCC3)C2c2ccc(C)cc2)cc1C (centres undefined),-7,/,10,/,-1,2
CCCCc1cc(=O)oc2cc(C)cc(OCC(=O)Nc3ccccn3)c12,9,16,-1,/,5,22
CCCCC(=O)OCC(=O)Nc1ccc(SC(F)F)cc1,-2,3,98*,1,0,-3
Cc1ccc(CNC(=O)CNC(=O)[C@@H]2Cc3ccccc3CN2C(=O)OC(C)(C)C)cc1,8,-6,-42,/,1,2
Cc1c(C)n(CC(O)CNc2ccccc2)c2ccccc12 (centres undefined),4,6,98*,-5,-1,-3
Cc1ccc(S(C)(=O)=O)cc1C(=O)Nc1ccc(S(=O)(=O)Nc2nccs2)cc1,-7,-2,97*,/,2,/
COCCn1c(CCC(=O)O)ccc1-c1cccs1,4,-1,81*,-4,0,4
COc1ccc2c(c1)c(C(=O)CNc1nc(C)cs1)c(C)n2C,0,27,98*,-4,-1,24
COc1ccc(Cc2nnc(SCC(=O)N(C)CC(=O)Nc3ccc(C)cc3)o2)cc1,-1,-10,-1,/,0,/
CCOC(=O)N1CCN(C(=O)c2cccn3c(=O)c4cc(Br)ccc4nc23)CC1,4,-6,7,3,-2,51*
CCC(=O)N1CCN=C1SCc1cccc(C(F)(F)F)c1,-7,3,99*,/,-1,3
Cc1cs/c(=N\N=C\c2ccccc2)n1Cc1ccco1,/,7,84*,-8,2,1
Cc1ccc(/C=C(\C#N)C(=O)NC(C)C)o1,12,-1,-1,-6,3,3
Cc1onc(-c2ccccc2)c1C(=O)NC(=S)NNC(=O)c1ccc(O)cc1O,-3,17,92*,-7,-2,-82
COC(=O)n1c(=S)oc2cc(Cl)ccc21,-2,3,96*,-4,/,15
Cc1onc(-c2ccccc2)c1C(=O)N/N=C/c1c(F)cccc1Cl,-4,-4,2,/,-1,-2
CCN(CC)c1ccc(CNC23CN4CN(CN(C4)C2)C3)cc1,4,-1,98*,-11,1,15
CC(=O)NC(Cc1ccc(F)cc1)C(=O)NC1CCN(C(=O)Nc2ccccc2C)CC1 (centres undefined),3,-8,-14,/,4,13
O=C(N/N=C/c1ccc(O)c(O)c1)c1cccc(S(=O)(=O)N2CCCC2)c1,-7,17,99*,/,-1,/
c1ccc(-c2nc(N3CCOCC3)cc(N3CCOCC3)n2)cc1,16,3,0,-10,2,-2
Cn1nc(-c2ccc(Cl)cc2)c2cc(C(=O)NCCCN3CCCC3)sc21,40,-64,94*,-3,2,14
CC(C)(C=O)C1=CC(=O)c2ccccc2C1=O,/,2,96*,4,-1,22
CN(C)C/C=C(\c1ccc(Br)cc1)c1cccnc1,3,-14,0,/,1,/
SMILES,UBC13 inh,PREPL inh,ALR H2O2 inh,RBBP9 inh,Rin1 Abl inh,SUMO HTRF inh
C=CCn1c(C)c(C(C)=O)c(N2CCOCC2)nc1=S,3,0,-7,0,3,12
CN(c1ccccc1)c1ccc(/C=N/N2CCOCC2)cc1,2,-1,99*,-3,0,-6
COc1cc(/C=N/NC(=O)CCNC(=O)c2ccccc2Cl)ccc1O,4,-4,99*,-4,-1,15
Nc1nc(N2CCN(c3ccc(F)cc3)CC2)n[nH]1,1,1,98*,-5,4,17
O=[N+]([O-])c1ccc(CSc2ncnc3ccccc23)cc1,14,27,99*,-10,-4,2
N=C1S/C(=C\c2ccccc2F)C(=O)N1c1ccc(F)cc1,-27,3,8,-3,0,-6
CCn1cnc2cc(NCc3ccc(N(C)C)cc3)ccc21,0,27,98*,0,-1,26
S=c1[nH]c(-c2ccccc2)cn1-c1ccccc1,1,11,97*,/,2,-5
CC(C)[C@@H]1CC[C@@H](C)C[C@H]1OC(=O)C[n+]1cc(-c2ccc(Cl)cc2)n2c1CCCCC2,25,41,-13,-7,-1,-6
C#CCOCCOCCOCCNc1nc(N2CCN(C(=O)[C@H](CCC(=O)O)n3cc(C(N)Cc4ccc(O)cc4)nn3)CC2)nc(N2CCN(C(=O)[C@H](CCC(=O)O)n3cc(C(N)CC(C)C)nn3)CC2)n1 (some centres undefined),-22,5,/,-1,/,22
O=C(CN1CC[n+]2c(-c3cccs3)csc21)c1ccc(Br)cc1,-20,8,98*,-2,-2,-12
CC1=C(C(=O)N(C)C)CC(CC(=O)NCC2CCCCC2)C(=O)N1Cc1ccccc1 (centres undefined),/,/,/,/,-2,/
COCCCNC(=O)c1cc2c(-c3ccc(Cl)cc3)nn(C)c2s1,12,-6,-23,-3,0,19
CC1(C(=O)NS(=O)(=O)c2cccc(Cl)c2)CCN1C(=O)Cc1cc(F)ccc1F (centres undefined),/,/,/,/,-3,/
O=C(CSc1ncc(-c2ccc(F)cc2)[nH]1)Nc1cccc(O)c1,10,7,99*,-9,5,13
COc1cc(C)c(C(=O)Oc2cc(C)c(C(=O)O)c(O)c2C)c(O)c1C(=O)O,-9,0,22,/,0,/
O=C(O)C1OC(Oc2cc3oc(-c4ccccc4)cc(=O)c3c(O)c2O)C(O)C(O)C1O (centres undefined),-2,2,-1,4,4,9
C(=N/N1CCN(c2ccccc2)CC1)/c1ccncc1,-8,10,97*,-1,-5,4
CCOCCn1c(CN(C)Cc2ccccc2)nc2c1c(=O)n(C)c(=O)n2C,2,16,-9,/,1,10
Oc1cc(-c2ccccc2)c2ccccc2c1,14,0,99*,-10,3,1
CC(C)CCn1c(N2CCCC2)nc2c1c(=O)n(C)c(=O)n2C,2,4,57,/,1,7
CCOC(=O)/C(C#N)=C1\C(=O)N(Cc2ccccc2)c2ccccc21,-5,5,/,-2,-2,15
O=C(CN1CCc2cc3c(cc2C1)OCCCO3)Nc1cccc(Br)c1,3,0,1,/,2,-4
Cc1ccc2c(c1)NC(=O)c1cccnc1N2,9,11,98*,-2,0,-4
Cn1cc(S(=O)(=O)N2CCCC2)cc1C(=O)N1CCN(c2ccccc2)CC1,-5,8,25,/,-2,5
